Data published in ChEMBL document CHEMBL1250508, “Synthesis and cytotoxic potency of novel tris(1-alkylindol-3-yl)methylium salts: role of N-alkyl substituents” (Bioorg Med Chem, 2010).
Active and inactive are the calls of the source. The rule behind the calls is not given here.

Assays:
K562 = test: Cytotoxicity against human K562 cells after 72 hrs by MTT assay; format: functional, cell-based; conditions: K562, 72 h
In short: (§1)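 Tumour lines were grown in DMEM with 5% fetal calf serum, 2 mM L-glutamine, penicillin and streptomycin at 37 °C, 5% CO2, and used in log phase. 5×10^3 cells per well were exposed to serial concentrations (each in triplicate; 10 mM DMSO stocks diluted in water) or 0.1% DMSO for 72 h. MTT was added for 2 h, formazan dissolved in DMSO, and A540 read. IC50 was taken at 50% viability versus vehicle.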

HCT-116 [1] = test: Cytotoxicity against human HCT116 cells after 72 hrs by MTT assay; format: functional, cell-based; conditions: HCT-116, 72 h; in short: as §1
HCT-116 [2] = test: Induction of apoptosis in p53 deficient human HCT116 cells at 1 uM after 24 to 48 hrs using Annexin V-FITC staining by flow cytometry; format: functional, cell-based
Mel-Kor = test: Cytotoxicity against human Mel-Kor cells after 72 hrs by MTT assay; format: functional, cell-based; in short: as §1
HCT-116 [3] = test: Induction of apoptosis in human HCT116 cells assessed as programmed cell death at 1 uM after 24 to 48 hrs using Annexin V-FITC staining by flow cytometry; format: functional, cell-based
In short: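 HCT116 cells were plated at 5×10^4 per well overnight, given 1 µM for 24–48 h at 37 °C, 5% CO2 (controls without drug), washed with cold saline and harvested. One aliquot was stained with Annexin V-FITC per the manufacturer and analysed by flow cytometry.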

HCT-116 [4] = test: Induction of apoptosis in human HCT116 cells assessed as increase of hypodiploid nuclei at sub-G1 phase at 1 uM after 24 to 48 hrs […] by flow cytometry; format: functional, cell-based
In short: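 HCT116 cells were seeded at 5×10^4 per well overnight, then exposed to 1 µM for 24–48 h at 37 °C with drug-free controls. Cells were washed in cold saline and lysed in 0.1% sodium citrate, 0.3% NP-40, 50 µg/ml RNase A and 10 µg/ml propidium iodide. Flow cytometry on FL2 gave the percentage of hypodiploid (sub-G1) nuclei.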

HCT-116 [5] = test: Induction of apoptosis in human HCT116 cells assessed as loss of DNA integrity at 1 uM after 24 to 48 hrs using Annexin V-FITC staining by flow cytometry; format: functional, cell-based
MCF7 = test: Cytotoxicity against human MCF7 cells after 72 hrs by MTT assay; format: functional, cell-based; in short: as §1
SK-OV-3 = test: Cytotoxicity against human SKOV3 cells after 72 hrs by MTT assay; format: functional, cell-based; in short: as §1
Jurkat = test: Cytotoxicity against human Jurkat cells after 72 hrs by MTT assay; format: functional, cell-based; in short: as §1
PBL = test: Cytotoxicity against human PBL cells after 72 hrs by MTT assay; format: cell-based
In short: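 Lymphocytes were freshly isolated from peripheral blood of four healthy donors and pooled. 5×10^3 cells per well were treated with increasing concentrations in triplicate (DMSO stocks diluted in water) or 0.1% DMSO vehicle for 72 h. MTT was added for 2 h, then formazan dissolved in DMSO and read at 540 nm. IC50 was the concentration giving 50% viability relative to vehicle.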

HCT-116 [6] = test: Induction of apoptosis in human HCT116 cells assessed as internucleosomal DNA fragmentation at 1 uM after 24 to 48 hrs by agarose gel by electrophoresis; format: functional, cell-based
In short: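 HCT116 cells were seeded at 5×10^4 per well overnight and treated with 1 µM for 24–48 h, with drug-free controls. Cells were lysed for 30 min on ice in 350 mM NaCl, 20 mM Tris-HCl pH 7.4, 2 mM MgCl2, 1 mM DTT and 0.5% NP-40. DNA was phenol-chloroform extracted, ethanol/sodium acetate precipitated, and run on a 1% agarose gel.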

Fem-X = test: Cytotoxicity against human Fem-X cells after 72 hrs by MTT assay; format: functional, cell-based; in short: as §1
SK-BR-3 = test: Cytotoxicity against human SK-BR-3 cells after 72 hrs by MTT assay; format: functional, cell-based; in short: as §1

| SMILES | IC50 (K562) [nM] | IC50 (HCT-116 [1]) [nM] | further results |
| --- | --- | --- | --- |
| c1ccc(Cn2cc([C+](c3cn(Cc4ccccc4)c4ccccc34)c3cn(Cc4ccccc4)c4ccccc34)c3ccccc32)cc1 | 9300 | 15000 | – |
| c1ccc2c([C+](c3c[nH]c4ccccc34)c3c[nH]c4ccccc34)c[nH]c2c1 | 1600 | 2300 | – |
| CCn1cc([C+](c2cn(CC)c3ccccc23)c2cn(CC)c3ccccc23)c2ccccc21 | 200 | 1300 | – |
| CCCCCn1cc([C+](c2cn(CCCCC)c3ccccc23)c2cn(CCCCC)c3ccccc23)c2ccccc21 | 50 | 150 | Activity (HCT-116 [2]): Active; Activity (Mel-Kor): Active; Activity (HCT-116 [3]): Active; Activity (HCT-116 [4]): Active; Activity (HCT-116 [5]): Active; Activity (MCF7): Active; Activity (SK-OV-3): Active; Activity (Jurkat): Active; Activity (PBL): Non-toxic; Activity (HCT-116 [6]): Active; Activity (Fem-X): Active; Activity (SK-BR-3): Active |
| CCCCn1cc([C+](c2cn(CCCC)c3ccccc23)c2cn(CCCC)c3ccccc23)c2ccccc21 | 90 | 300 | – |
| CCCCCCn1cc([C+](c2cn(CCCCCC)c3ccccc23)c2cn(CCCCCC)c3ccccc23)c2ccccc21 | 74 | 300 | – |
| Cn1cc([C+](c2cn(C)c3ccccc23)c2cn(C)c3ccccc23)c2ccccc21 | 3200 | 3200 | – |
| CCCCCCCCCCn1cc([C+](c2cn(CCCCCCCCCC)c3ccccc23)c2cn(CCCCCCCCCC)c3ccccc23)c2ccccc21 | 12400 | 16400 | – |
| CCCn1cc([C+](c2cn(CCC)c3ccccc23)c2cn(CCC)c3ccccc23)c2ccccc21 | 200 | 1000 | – |
